# FLuc stim CS: affects firefly luciferase, flagging false hits in luciferase stimulation screens | ATPlite luciferase biochemical, luminescence, 10 min; 0 = ATP-free wells, 1 = DMSO control | 200,000 tested, under 10 active | AID 1027 | activation factor at 10 µM | P08659;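 active means luciferase activation factor, scaled between plate controls, of at least 2 with compound at 10 µM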
# Target sequence (P08659 whole entry, looked up): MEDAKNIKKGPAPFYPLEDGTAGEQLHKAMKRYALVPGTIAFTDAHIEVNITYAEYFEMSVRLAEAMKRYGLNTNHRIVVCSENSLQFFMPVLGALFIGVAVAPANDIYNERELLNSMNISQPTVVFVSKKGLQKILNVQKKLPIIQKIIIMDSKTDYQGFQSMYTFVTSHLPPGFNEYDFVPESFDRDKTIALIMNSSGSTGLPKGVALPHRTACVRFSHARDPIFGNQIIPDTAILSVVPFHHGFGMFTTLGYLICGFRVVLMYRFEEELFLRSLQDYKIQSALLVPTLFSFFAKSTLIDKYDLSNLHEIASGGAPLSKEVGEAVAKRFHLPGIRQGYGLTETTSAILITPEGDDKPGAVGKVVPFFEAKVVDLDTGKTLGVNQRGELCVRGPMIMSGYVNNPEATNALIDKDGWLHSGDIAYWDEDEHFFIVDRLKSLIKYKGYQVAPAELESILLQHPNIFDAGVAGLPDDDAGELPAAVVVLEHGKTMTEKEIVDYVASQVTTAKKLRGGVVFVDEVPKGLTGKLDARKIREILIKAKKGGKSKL
#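 Material: luciferase plus luciferin reagent, cell-free. Medium: PBS buffer for ATP. Also added: ATP substrate, dispensed from a 10.24 µM working solution in PBS. Doses: test compounds dosed from 2 mM stocks in 100% DMSO. Incubation: 10 min post-reagent at room temperature. Technique: light output (luminescence). Read-out basis: luminescence gain marking luciferase activators.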
# PPC-1+TRAIL kill: compounds killing PPC-1 cancer cells with TRAIL present (potentiator screen, no TRAIL-free arm). PPC-1 cells + TRAIL, ATPLite viability luminescence. cell killing (% activity), % at 4 µM or 5 µM. 0.41% of 220,000 active. AID 1443;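 active means cell killing above 50% in the first pass at 4 µM, then a duplicate retest at 5 µM averaging 50% or more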;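 further: plate controls were cells with TRAIL plus DMSO for no effect and medium-only wells lacking cells for full effect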
# TRAIL sens C8: caspase-8 TRAIL sensitization; NB7+C8 cells + TRAIL, ATPlite viability luminescence; 1% of 360,000 active; inhibition (viability loss, TRAIL sensitization), % at 10 µM; AID 624354;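 active means compounds causing at least 50% loss of cell viability in the single-dose screen, relative to plate controls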
# FLuc inhib CS: counter-screen for luciferase assay inhibitors: firefly luciferase inhibition; P08659; ATPLite firefly luciferase biochemical luminescence, 10 min; inhibition, % at 10 µM; 1.5% of 200,000 active; AID 1006;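 active means inhibition above about 50% when tested at 10 µM, limit read from the data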
# Numbers without * were called inactive; · = no result given; ! = repeats disagree. Only some compounds are listed: those with a hit (about 1.5% of all), similar ones and a draw of the others.
SMILES,FLuc stim CS,PPC-1+TRAIL kill,TRAIL sens C8,FLuc inhib CS
Cc1cccc(NC(=S)N/N=C/c2ccc([N+](=O)[O-])s2)c1,1,1.1,48.1*,-4.4
COc1ccc(C(=O)Nc2ccccc2C(=O)Nc2ccncc2)cc1,·,·,65.0*,·
O=C(N/N=C/c1cc([N+](=O)[O-])ccc1O)c1ccncc1,·,12.6,-4.8,·
COc1ccc(C(=O)Nc2ccc3ccccc3c2)cc1,·,·,68.5*,·
CSc1ncccc1C(=O)OCC(=O)c1cc(C)n(C)c1C,·,·,25.4,·
COc1ccc(C(C[N+](=O)[O-])C2(c3ccc(OC)c(OC)c3)C(=O)c3ccccc3C2=O)cc1 (configuration not stated),0.8,42.7,53.4*,18.1
CCSc1nc(N)nc2c1ncn2C1OC(CO)C(O)C1O (configuration not stated),·,·,-2.3,·
N#Cc1ccc(OCC(=O)OCC(=O)Nc2cc(C(F)(F)F)ccc2N2CCOCC2)cc1,1,-9.3,0.6,1.6
O=C(CSc1nccc(=O)[nH]1)Nc1cccc(S(=O)(=O)N2CCOCC2)c1,1,-3.3,13.7,0.6
O=C(Cc1ccccn1)c1ccc(F)cc1,·,·,-6.3,·
CCCC(=O)N1CCN(c2ccc(NC(=O)c3cccs3)cc2)CC1,1,0.7,-7.7,3.5
CN1C2Cc3c(n(C)c4ccccc34)C1CC=C2CO (configuration not stated),·,·,-11.6,·
CC(C)N=C1NN=C(c2ccc(Cl)c(Cl)c2)CS1,0.4,-5.2,42.4,63.6*
CN1C(=O)C(=O)/C(=C(/O)c2ccc(Br)cc2)C1c1ccccc1F (configuration not stated),·,·,1.5,·
Cc1cc(C)nc(N2CCN(S(=O)(=O)c3ccc(F)cc3)CC2)n1,·,·,3.4,·
Cc1cc(C(=O)C(C)OC(=O)c2cnccn2)c(C)n1-c1ccccc1 (configuration not stated),·,·,9.2,·
O=C(CCC(=O)N(CC(=O)NC1CCCC1)c1cccc(F)c1)Nc1nccs1,·,·,5.3,·
O=C(/C=C/c1cccc(Cl)c1)c1ccc([N+](=O)[O-])o1,·,·,68.0*,·
CC[n+]1c(/C=C/N(C)c2ccccc2)oc2ccc(Cl)cc21,1,6.8,20.0,-1.2
C=CC(=O)N1C/C(=C/c2ccc(F)cc2)C(=O)/C(=C\c2ccc(F)cc2)C1,·,·,92.6*,·
CCCC(=O)Nc1ccc(C(=O)COC(=O)c2cc(C)oc2C)cc1,·,·,-14.2,·
N/C(=N\OC(=O)CC1CCCCC1)c1ccccn1,0.2,21.2,6.1,81.4*
CCOC(=O)c1sc(NC(=O)Nc2ccccc2Cl)cc1C,0.2,62.6*,77.0*,79.7*
COc1ccc(/C=C(\C#N)c2nc3ccccc3[nH]2)cc1O,·,·,51.8*,·
Cc1cc(NC(=O)c2ccccc2F)cc(C)c1OCC(=O)N1CCOCC1,·,·,15.6,·
SMILES,FLuc stim CS,PPC-1+TRAIL kill,TRAIL sens C8,FLuc inhib CS
Cn1c(SCC(=O)NCC2CCCO2)ncc(C(=O)Nc2ccc(Cl)cc2)c1=O (configuration not stated),·,·,15.3,·
CCOc1ccc(N/C=C\C(=O)c2ccc3c(c2)OCO3)cc1,·,·,22.6,·
CCOC(=O)N1CCC(Nc2c(OCC)c(=O)c2=O)CC1,1.1,52.2*,4.0,-5.3
COc1cc(NC(=O)Cc2ccccc2)nc(OC)n1,·,·,-27.9,·
C#Cc1ccc(NC(=O)C2(C)CCN2C(=O)CC(c2ccccc2)c2ccccc2)cc1 (configuration not stated),·,·,93.1*,·
O=C(COc1ccccc1C(=O)c1cnn(-c2ccccc2)c1)Nc1ccccc1,0.3,46.8,59.9*,73.6*
CCCCNC(=O)c1onc(CSc2ccc(F)c(F)c2)c1C(=O)O,1.1,13.5,-8.2,-7.4
Oc1ccc(/C=N/NC(=S)Nc2cccnc2)c(O)c1O,·,3.7,-18.0,·
CC(=O)Oc1ccc(-c2ccc(C(=O)NCCc3ccc(S(N)(=O)=O)cc3)cc2)cc1,·,·,-7.0,·
COc1cc(OC)cc(C(=O)/C=C2\Sc3ccccc3N2C)c1,0.8,7.5,2.3,15.1
C#CCSc1nnc(-c2ccc(C)cc2)o1,0.4,17.2,90.1*,55.5*
c1ccc2c(C3=NNC(=NC4CC4)SC3)c[nH]c2c1,0.5,18.9,33.8,52.7*
CN1OC[C@@H]2CN[C@H](c3ccc(-c4cc5ccccc5o4)cc3)C[C@@H]21,·,·,86.4*,·
Cc1onc(-c2ccccc2Cl)c1C(=O)O/N=C(\N)c1ccccc1,·,·,91.6*,·
CSc1nnc(-c2sc3cc(C(F)(F)F)cnc3c2-c2ccccc2)n1C,1.1,1.5,28.6,-5.8
N#CCCN(C(=S)NC(=O)c1ccco1)c1ccccc1F,1.1,12.1,1.1,-5.6
COc1ccc(C(=O)NCCC2=CCCCC2)cc1,0.5,19.4,20.4,50.5*
CC(C)(C)NC(=O)C(C1CC1)n1c(-c2ccccc2)nc2ccccc21 (configuration not stated),·,·,-4.3,·
CCOC(=O)c1sc(NC(=O)Nc2ccccc2)cc1C,0.2,60.2*,73.2*,84.0*
O=C(Nc1ccccc1C(=O)N/N=C/c1ccc(O)cc1)c1ccccc1,·,29.4,78.7*,·
CC(=O)Nc1ccc(-c2sc(Nc3cccc4ccccc34)n[n+]2-c2ccccc2)cc1,·,·,-0.1,·
COC(=O)Nc1ccc(OCC(=O)N2CCOCC2)cc1,1,5.4,-18.8,-1.1
CCN1CCN(Cc2ccc(NC(=O)c3cc(NC(=O)c4cncc(-c5ccc(C#N)cc5)c4)cc(OC)c3)cc2C(F)(F)F)CC1,·,-0.1,94.0*!,·
CN(C)C(=O)N1CCN(S(=O)(=O)c2ccc3ccccc3c2)CC1,·,·,-1.7,·
COC(=O)c1ccc(Oc2c(F)c(F)nc(N3CCOCC3)c2F)cc1,1,·,3.0,2.9
SMILES,FLuc stim CS,PPC-1+TRAIL kill,TRAIL sens C8,FLuc inhib CS
Cc1ccccc1C1=N/C(=C/c2cccs2)C(=O)O1,0.2,29.3,6.5,84.9*
Cc1cc(NC(=O)c2ccc3c(c2)OCO3)no1,0.4,19.2,50.8*,61.7*
COc1ccc(/C=C/C(=O)c2ccccc2)c(OC)c1,0.3,21.9,17.3,71.4*
CN(C)/N=C/c1ccc(N2CCOCC2)cc1,0.4,20.5,15.6,63.0*
COCC(C)NC(=O)C1CC(=O)N(CCc2ccc(F)cc2)C1 (configuration not stated),·,·,-1.6,·
Cc1cc(C=C2C(=O)c3ccccc3C2=O)c(C)n1C,0.6,-21.3,15.1,37.8
CCCc1ccc(-c2cc(C(=O)N3CCN(c4ccccn4)CC3)c3ccccc3n2)cc1,·,·,91.4*,·
Cc1cc(/C=C(\C#N)c2nc3ccccc3[nH]2)c(C)n1C,0.2,25.3,77.9*,77.5*
CCn1c(C)cc(C=C2C(=O)c3ccccc3C2=O)c1C,0.2,8.6,48.9,78.6*

# Compound activity: PubChem BioAssay, Sanford-Burnham Center for Chemical Genomics
